{"source": "ChEMBL document CHEMBL1139438", "about": "“Synthesis of N3,5'-cyclo-4-(beta-D-ribofuranosyl)-vic-triazolo[4,5-b]pyridin-5-one, a novel compound with anti-hepatitis C virus activity” (J Med Chem, 2004)", "key": {"[1]": {"assay": "Effective concentration required for antiviral activity against pinchinde virus", "type": "functional"}, "[2]": {"assay": "Effective concentration required for antiviral activity against west Nile virus", "type": "functional"}, "[3]": {"assay": "Concentration required for cytotoxic activity against african green monkey kidney MA-104 cell line was determined using neutral red method", "type": "functional", "conditions": "Cercopithecidae, MA104"}, "[4]": {"tested_on": "Respiratory syncytial virus", "assay": "Effective concentration required for antiviral activity against respiratory syncytial virus", "type": "functional, organism-based", "conditions": "human respiratory syncytial virus"}, "[5]": {"assay": "Effective concentration required for antiviral activity against bovine viral diarrhoea virus", "type": "functional, Bovine viral diarrhea virus 1"}, "[6]": {"tested_on": "Human immunodeficiency virus", "assay": "Effective concentration required for antiviral activity against human immunodeficiency virus", "type": "functional, organism-based", "conditions": "Human immunodeficiency virus 1"}, "Hepatitis B virus [7]": {"tested_on": "Hepatitis B virus", "assay": "Effective concentration required for 90% of antiviral activity against hepatitis B virus", "type": "functional"}, "[8]": {"assay": "Effective concentration required for 90% of antiviral activity against bovine viral diarrhoea virus", "type": "functional, Bovine viral diarrhea virus 1", "conditions": "Bovine viral diarrhea virus isolates and strains"}, "[9]": {"tested_on": "Human immunodeficiency virus", "assay": "Effective concentration required for 90% of antiviral activity against human immunodeficiency virus", "type": "functional", "conditions": "Human immunodeficiency virus 1"}, "Huh-7 [10]": {"tested_on": "Huh-7", "assay": "Effective concentration required for 90% reduction in subgenomic hepatitis C virus replicon RNA levels in Huh-7 cells after 96 hr of compound exposure", "type": "functional", "conditions": "Homo sapiens, Huh-7, 96 h", "procedure,_shortened": "(§1)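 HCV subgenomic replicon-bearing Huh-7 cells were seeded at 1000 cells/well in 96-well plates, with compound added immediately after seeding, and incubated for 96 h. Total cellular RNA was isolated. Replicon RNA and a ribosomal RNA internal control were amplified by single-step multiplex real-time RT-PCR. HCV RNA was normalized to rRNA by ΔΔCt and calibrated against the no-drug control. Recombinant interferon alpha-2a was the positive control.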"}, "[11]": {"assay": "Effective concentration required for antiviral activity against punta toro A virus", "type": "functional"}, "Yellow fever virus": {"tested_on": "Yellow fever virus", "assay": "Effective concentration required for antiviral activity against yellow fever virus", "type": "functional, organism-based"}, "Human respirovirus 3": {"tested_on": "Human respirovirus 3", "assay": "Effective concentration required for antiviral activity against Parainfluenza virus", "type": "functional, organism-based"}, "CCRF-CEM": {"tested_on": "CCRF-CEM", "assay": "Concentration required for cytotoxic activity against human T-cell lymphoma CEM cell line was determined using MST dye", "type": "functional", "procedure,_shortened": "(§2)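 Cytotoxicity was read with an MTS-dye cell proliferation assay and expressed as CC50 (µM).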"}, "Vero [12]": {"tested_on": "Vero", "assay": "Concentration required for cytotoxic activity against african green monkey kidney Vero cell line was determined using MST dye", "type": "functional", "conditions": "Chlorocebus sabaeus", "procedure,_shortened": "as §2"}, "SK-MEL-28": {"tested_on": "SK-MEL-28", "assay": "Concentration required for cytotoxic activity against human malignant melanoma SK-MEL-28 cell line was determined using MST dye", "type": "functional", "procedure,_shortened": "as §2"}, "HepG2": {"tested_on": "HepG2", "assay": "Concentration required for cytotoxic activity against human hepatocellular carcinoma HepG2 cell line was determined using MST dye", "type": "functional", "procedure,_shortened": "as §2"}, "Huh-7 [13]": {"tested_on": "Huh-7", "assay": "Concentration required for cytotoxic activity against human hepatocellular carcinoma Huh-7 cell line was determined using MST dye", "type": "functional", "procedure,_shortened": "as §2"}, "A549": {"tested_on": "A549", "assay": "Concentration required for cytotoxic activity against human lung carcinoma A-549 cell line using neutral red method", "type": "functional"}, "LLC-MK2": {"tested_on": "LLC-MK2", "assay": "Concentration required for cytotoxic activity against rhesus monkey kidney LLC-MK2 cell line was determined using neutral red method", "type": "functional, Cercopithecidae", "conditions": "Macaca mulatta"}, "Measles morbillivirus": {"tested_on": "Measles morbillivirus", "assay": "Effective concentration required for antiviral activity against measles virus", "type": "functional, organism-based"}, "Huh-7 [14]": {"tested_on": "Huh-7", "assay": "Effective concentration required for reduction in subgenomic hepatitis C virus replicon RNA levels in Huh-7 cells after 96 hr of compound exposure", "type": "functional, cell-based", "conditions": "Homo sapiens, Huh-7, 96 h", "procedure,_shortened": "as §1"}, "Vero [15]": {"tested_on": "Vero", "assay": "Concentration required for cytotoxic activity against african green monkey kidney Vero cell line was determined using neutral red dye", "type": "functional", "conditions": "Chlorocebus sabaeus"}, "MDCK": {"tested_on": "MDCK", "assay": "Concentration required for cytotoxic activity against madin darby canine kidney MDCK cell line was determined using neutral red method", "type": "functional", "conditions": "Canis lupus familiaris"}, "CV-1": {"tested_on": "CV-1", "assay": "Concentration required for cytotoxic activity against african green monkey kidney CV-1 cell line was determined using neutral red method", "type": "functional, Cercopithecidae", "conditions": "Chlorocebus aethiops"}, "[16]": {"assay": "Concentration required for cytotoxic activity against african green monkey kidney B-SC-1 cell line was determined using neutral red method", "type": "functional", "conditions": "Cercopithecidae, BSC-1"}, "PBMC": {"tested_on": "PBMC", "assay": "Concentration required for cytotoxic activity against primary human peripheral blood mononuclear PBM cell line was determined using MST dye", "type": "functional", "procedure,_shortened": "as §2"}, "KB": {"tested_on": "KB", "assay": "Concentration required for cytotoxic activity against human epidermoid carcinoma of the nasopharynx KB cell line was determined using neutral red method", "type": "functional"}, "Influenza A virus": {"tested_on": "Influenza A virus", "assay": "Effective concentration required for antiviral activity against Influenza A virus", "type": "functional, organism-based"}, "Influenza B virus": {"tested_on": "Influenza B virus", "assay": "Effective concentration required for antiviral activity against Influenza B virus", "type": "functional, organism-based"}, "unidentified adenovirus": {"tested_on": "unidentified adenovirus", "assay": "Effective concentration required for antiviral activity against adenovirus type 1", "type": "functional, organism-based, Human adenovirus 1"}, "Hepatitis B virus [17]": {"tested_on": "Hepatitis B virus", "assay": "Effective concentration required for antiviral activity against hepatitis B virus", "type": "functional, organism-based"}, "Human rhinovirus sp.": {"tested_on": "Human rhinovirus sp.", "assay": "Effective concentration required for antiviral activity against rhinovirus", "type": "functional, organism-based, Enterovirus"}, "Human alphaherpesvirus 1 [18]": {"tested_on": "Human alphaherpesvirus 1", "assay": "Effective concentration required for antiviral activity against herpes simplex virus type 1"}, "Human alphaherpesvirus 1 [19]": {"tested_on": "Human alphaherpesvirus 1", "assay": "Effective concentration required for 90% of antiviral activity against herpes simplex virus type 1"}}, "note": "pEC50: −log10 of the molar value.", "data": [{"smiles": "O=c1ccc2nnn3c2n1C1O[C@H](C3)[C@@H](O)[C@H]1O", "values": [{"measurement": "pEC50", "setting": "[1]", "value": "< 4.00"}, {"measurement": "pEC50", "setting": "[2]", "value": "< 4.00"}, {"measurement": "CC50", "setting": "[3]", "value": "> 100", "unit": "µM"}, {"measurement": "pEC50", "setting": "[4]", "value": "< 4.00"}, {"measurement": "pEC50", "setting": "[5]", "value": "< 4.00"}, {"measurement": "pEC50", "setting": "[6]", "value": "< 4.00"}, {"measurement": "EC90", "setting": "Hepatitis B virus [7]", "value": "> 100", "unit": "µM"}, {"measurement": "EC90", "setting": "[8]", "value": "> 100", "unit": "µM"}, {"measurement": "EC90", "setting": "[9]", "value": "> 100", "unit": "µM"}, {"measurement": "EC90", "setting": "Huh-7 [10]", "value": 79.8, "unit": "µM"}, {"measurement": "pEC50", "setting": "[11]", "value": "< 4.00"}, {"measurement": "pEC50", "setting": "Yellow fever virus", "value": "< 4.00"}, {"measurement": "pEC50", "setting": "Human respirovirus 3", "value": "< 4.00"}, {"measurement": "CC50", "setting": "CCRF-CEM", "value": 13.8, "unit": "µM"}, {"measurement": "CC50", "setting": "Vero [12]", "value": "> 100", "unit": "µM"}, {"measurement": "CC50", "setting": "SK-MEL-28", "value": "> 100", "unit": "µM"}, {"measurement": "CC50", "setting": "HepG2", "value": 74.4, "unit": "µM"}, {"measurement": "CC50", "setting": "Huh-7 [13]", "value": 49.6, "unit": "µM"}, {"measurement": "CC50", "setting": "A549", "value": "> 100", "unit": "µM"}, {"measurement": "CC50", "setting": "LLC-MK2", "value": "> 100", "unit": "µM"}, {"measurement": "pEC50", "setting": "Measles morbillivirus", "value": "< 4.00"}, {"measurement": "pEC50", "setting": "Huh-7 [14]", "value": 4.71}, {"measurement": "CC50", "setting": "Vero [15]", "value": "> 100", "unit": "µM"}, {"measurement": "CC50", "setting": "MDCK", "value": "> 100", "unit": "µM"}, {"measurement": "CC50", "setting": "CV-1", "value": "> 100", "unit": "µM"}, {"measurement": "CC50", "setting": "[16]", "value": "> 100", "unit": "µM"}, {"measurement": "CC50", "setting": "PBMC", "value": "> 100", "unit": "µM"}, {"measurement": "CC50", "setting": "KB", "value": "> 100", "unit": "µM"}, {"measurement": "pEC50", "setting": "Influenza A virus", "value": "< 4.00"}, {"measurement": "pEC50", "setting": "Influenza B virus", "value": 4.55}, {"measurement": "pEC50", "setting": "unidentified adenovirus", "value": "< 4.00"}, {"measurement": "pEC50", "setting": "Hepatitis B virus [17]", "value": "< 4.00"}, {"measurement": "pEC50", "setting": "Human rhinovirus sp.", "value": "< 4.00"}, {"measurement": "pEC50", "setting": "Human alphaherpesvirus 1 [18]", "value": "< 4.00"}, {"measurement": "EC90", "setting": "Human alphaherpesvirus 1 [19]", "value": "> 100", "unit": "µM"}]}]}
